Only some compounds are listed: those with a hit (about 4.1% of all), similar ones and a draw of the others.
KCNQ1 inh: inhibitors of human KCNQ1 potassium channel | CHO-K1 KCNQ1, FluxOR thallium flux fluorescence; stronger effect = higher value | P51787 | B-score at 10 µM | AID 2642 | 310,000 tested, 1.3% active;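 active = compounds whose thallium flux B-score, printed positive for inhibition, exceeds three library SD while starting fluorescence stays within three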;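 also: channel opened by potassium depolarization with thallium stimulus after 20 min compound exposure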
KCNQ1 act: potentiators or activators of human KCNQ1 potassium channel; P51787; CHO-K1 KCNQ1, thallium flux FluxOR fluorescence; stronger effect = higher value; B-score at 10 µM; 310,000 tested, 0.35% active;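 active = fluorescence ratio B-score, a plate-corrected score, at least three library SD, with initial intensity B-score within 5 SD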
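Doses: Single concentration per compound, DMSO matched to controls | Test system: KCNQ1-transfected CHO-K1 cells | Timing: 90 min dye loading and 20 min compound exposure, both at room temperature | Measured by: Kinetic FluxOR thallium fluorescence, 10-s 1-Hz baseline, 110-s post-stimulus read | Medium: Assay buffer with matched DMSO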
KCNK9 inh: blocks the human KCNK9 two-pore domain potassium channel; Q9NPC2; HEK293 KCNK9, FluxOR thallium flux fluorescence; stronger effect = lower value; B-score at 10 µM; 310,000 tested, 1.2% active; AID 488922;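 active = ratio B-score over 3 SD below the library mean, with starting fluorescence within 5 SD of its mean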;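 also: negative B-score means less thallium flux so channel inhibition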
hERG rescue: shields human hERG channel from block by proarrhythmic agents. Q12809. CHO-hERG, FluxOR thallium flux, dofetilide IC70 present. activation (rescue from dofetilide block), less the hit threshold, % at 10 µM. 310,000 tested, 0.51% active. AID 1511;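 active = activation above the mean of controls blocked by dofetilide plus 5 SD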;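 also: thallium influx through hERG after potassium depolarization seen as dye fluorescence rise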
Cl transport mod: KCC2 (human) Cl- transport modulation | Q9H2X9 | KCC2 cells, thallium flux FluoZin-2 fluorescence | B-score of Tl+ flux slope (higher = more flux/activation; lower = inhibition) at 10 µM | 190,000 tested, 2.2% active | AID 1456;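 active = thallium flux slope and its plate-corrected score both differing from the plate sample mean at a set confidence after two filtering rounds, in either direction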;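 also: slope of fluorescence scaled to starting intensity during 10 to 20 s after thallium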
Target sequence (Q9H2X9 whole entry, looked up): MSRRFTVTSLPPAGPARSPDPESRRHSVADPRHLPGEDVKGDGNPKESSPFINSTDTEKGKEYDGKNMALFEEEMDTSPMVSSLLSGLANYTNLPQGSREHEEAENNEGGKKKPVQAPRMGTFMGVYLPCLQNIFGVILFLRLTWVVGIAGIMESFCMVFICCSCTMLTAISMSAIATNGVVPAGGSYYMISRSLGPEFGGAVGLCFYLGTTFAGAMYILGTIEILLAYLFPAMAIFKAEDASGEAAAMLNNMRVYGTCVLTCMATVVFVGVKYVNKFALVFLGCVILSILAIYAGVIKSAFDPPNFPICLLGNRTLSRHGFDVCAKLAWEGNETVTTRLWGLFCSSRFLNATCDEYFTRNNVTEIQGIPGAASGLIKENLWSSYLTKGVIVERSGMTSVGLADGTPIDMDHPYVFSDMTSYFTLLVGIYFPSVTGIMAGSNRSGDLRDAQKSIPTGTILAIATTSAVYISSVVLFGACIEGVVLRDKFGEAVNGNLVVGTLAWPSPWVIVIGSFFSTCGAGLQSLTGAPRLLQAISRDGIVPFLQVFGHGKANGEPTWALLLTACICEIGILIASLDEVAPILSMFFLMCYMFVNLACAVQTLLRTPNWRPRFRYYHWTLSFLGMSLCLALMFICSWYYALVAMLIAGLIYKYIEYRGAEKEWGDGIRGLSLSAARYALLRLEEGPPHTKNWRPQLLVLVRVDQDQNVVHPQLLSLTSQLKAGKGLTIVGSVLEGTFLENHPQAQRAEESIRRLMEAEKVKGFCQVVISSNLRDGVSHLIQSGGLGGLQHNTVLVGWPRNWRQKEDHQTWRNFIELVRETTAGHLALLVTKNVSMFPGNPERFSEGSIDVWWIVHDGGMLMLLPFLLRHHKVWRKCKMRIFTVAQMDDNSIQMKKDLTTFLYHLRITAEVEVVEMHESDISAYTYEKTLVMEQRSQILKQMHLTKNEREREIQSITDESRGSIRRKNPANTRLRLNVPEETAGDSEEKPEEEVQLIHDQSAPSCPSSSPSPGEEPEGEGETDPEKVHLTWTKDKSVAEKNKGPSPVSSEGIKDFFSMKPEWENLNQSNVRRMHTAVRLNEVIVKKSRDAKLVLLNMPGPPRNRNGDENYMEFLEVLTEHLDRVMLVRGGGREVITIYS
KCNK3 inh: human KCNK3 channel inhibition, primary screen. O14649. CHO-KCNK3 thallium flux, FluxOR fluorescence; stronger effect = lower value. B-score at 10 µM. 340,000 tested, 0.84% active;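 active = B-score under library mean minus 4 SD, starting fluorescence ratio at most library mean plus 5 SD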;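 also: more negative B-score means stronger inhibition of thallium flux through KCNK3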
* = called active by the depositor; i = inactive; / = no result given.

SMILES	KCNQ1 inh	KCNQ1 act	KCNK9 inh	hERG rescue	Cl transport mod	KCNK3 inh
O=C(NCC(c1cccs1)N1CCOCC1)C1CCN(S(=O)(=O)c2cccc(C(F)(F)F)c2)CC1 (centres undefined)	i	9*	i	-6	/	i
CCCCn1c(=O)nc2n(-c3ccccc3C)c3ccccc3cc-2c1=O	i	11*	i	-12	-0.56	i
COc1ccc(C2/C=C\CN(CC(C)(C)C)CC(=O)N2Cc2ccc(F)cc2)cc1 (centres undefined)	i	i	i	-11	-0.55	i
COc1cccc(OC)c1OCCCCN1CCCCC1	i	i	i	2	/	i
Cc1ccc(C)c(-c2nnc(NC(=O)C3=COCCO3)o2)c1	i	i	i	-18	/	i
O=C(c1ccc(NS(=O)(=O)c2ccc3c(c2)OCCO3)cc1)N1CCCCC1	i	i	i	-9	0.052	i
O=C(c1ccc(F)cc1)N(C(=O)c1ccc(F)cc1)c1ncccn1	i	i	i	-8	0.29	i
Cc1c(C(=O)N(C)CCOc2ccccc2)oc2c(Cl)cccc12	/	/	/	/	/	-9.3*
CCOc1ccc(CN(C)Cc2cc(=O)oc3cc(C)c(Cl)cc23)cc1	i	i	i	-2	/	i
COC(=O)c1ccc(C(=O)OC)c(NC(=O)CCc2ccc(C)o2)c1	i	i	i	45*	/	i
C/C(=N\OCc1nc2ccccc2c(=O)n1/N=C/c1cc(C)cc([N+](=O)[O-])c1O)c1ccccc1	9*	i	i	-16	-0.088	i
S=C(Nc1ccc(Oc2ccccc2)cc1)NC1CCCCCC1	i	i	i	-12	-1.2	i
CC(C)Cn1c(SCC(=O)Nc2cc(Cl)c(Cl)cc2Cl)nc(O)cc1=O	i	i	i	-12	/	i
O=S(=O)(c1cccc(-c2nnc(SCc3ccc(Cl)cc3)o2)c1)N1CCCCC1	i	i	-7.2*	-6	-0.86	i
Cc1ccc(-n2cccc2C(=S)N=P(N(C)C)(N(C)C)N(C)C)cc1	i	i	-7.6*	-11	-0.25	i
O=C(C1CC(c2ccc(F)cc2)=NO1)N1CCN(Cc2ccccc2)CC1 (centres undefined)	i	i	i	-10	/	i
O=C(Nc1ccccc1)N(O)c1ccc(Cl)cc1	6*	i	i	-9	/	i
O=C(CCl)NC1CCCc2ccccc21 (centres undefined)	i	i	i	0	0.09	i
CCC(C(=O)NCCCc1ccccc1)c1ccccc1 (centres undefined)	i	i	i	-14	-2.1	i
CN1/C(=C/C=N/n2cnnc2)C(C)(C)c2ccccc21	i	i	i	0	1.1	i
COc1cc(-c2nc3ccc(N4CCN(C)CC4)cc3[nH]2)cc(OC)c1OC	i	i	i	5.5*	0.52	i
CCC/C=C(\CCC)C(NC(=O)c1ccc(C(=O)OC)cc1)c1ccc(C(=O)OC)cc1 (centres undefined)	6*	i	i	-4	/	/
CC1=NN(C(N)=S)C(=O)C1N=Nc1ccccc1C (centres undefined)	i	i	i	0	18*	i
NNc1nc(C(F)(F)F)nc2ccccc12	i	i	i	-4	/	i
Cc1c(C(=O)O)c(=S)sn1CCOc1ccccc1	i	i	i	-6	-2.5*	i
COC(=O)c1cc(OC)c(OC)cc1NC(=O)c1ccccc1	i	i	i	-11	-0.81	i
CCCN(CCC)C(=O)COc1cc(=O)n(CC)c2ccccc12	i	i	i	-5	0.65	i
CC(=O)Nc1n[nH]c(-c2ccc(C)cc2)c1C	i	i	i	-10	0.5	i
CCOC(=O)c1c(/N=C/C2=C(O)CCCC2=O)sc2c1CCCC2	i	i	i	5.9*	0.0049	i
CCOc1ccc(-n2c(-c3ccc(Br)cc3)c[n+]3c2CCCCC3)cc1	8*	i	i	-23	-0.44	i

Screens (PubChem)
